In ChEMBL document CHEMBL3856239, “Synthesis and Antiobesity Properties of 6-(4-Chlorophenyl)-3-(4-((3,3-difluoro-1-hydroxycyclobutyl)methoxy)-3-methoxyphenyl)thieno[3,2-d]pyrimidin-4(3H)-one (BMS-814580): A Highly Efficacious Melanin Concentrating Hormone Receptor 1 (MCHR1) Inhibitor” (J Med Chem, 2016):

Columns and labels:
hERG (KCNH2) = hERG (KCNH2) (Homo sapiens, UniProt Q12809); assay: Inhibition of human ERG at 10 uM
Summary of the method: (§1)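 In vitro ion-channel inhibition measured at 10 µM against hERG, Na (4 Hz) and L-type Ca channels; read-out is percent inhibition.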

Cytochrome P450 2C19 = Cytochrome P450 2C19 (Homo sapiens, UniProt P33261); assay: Inhibition of CYP2C19 (unknown origin); type: ADME
Sequence of Cytochrome P450 2C19 (P33261 whole entry): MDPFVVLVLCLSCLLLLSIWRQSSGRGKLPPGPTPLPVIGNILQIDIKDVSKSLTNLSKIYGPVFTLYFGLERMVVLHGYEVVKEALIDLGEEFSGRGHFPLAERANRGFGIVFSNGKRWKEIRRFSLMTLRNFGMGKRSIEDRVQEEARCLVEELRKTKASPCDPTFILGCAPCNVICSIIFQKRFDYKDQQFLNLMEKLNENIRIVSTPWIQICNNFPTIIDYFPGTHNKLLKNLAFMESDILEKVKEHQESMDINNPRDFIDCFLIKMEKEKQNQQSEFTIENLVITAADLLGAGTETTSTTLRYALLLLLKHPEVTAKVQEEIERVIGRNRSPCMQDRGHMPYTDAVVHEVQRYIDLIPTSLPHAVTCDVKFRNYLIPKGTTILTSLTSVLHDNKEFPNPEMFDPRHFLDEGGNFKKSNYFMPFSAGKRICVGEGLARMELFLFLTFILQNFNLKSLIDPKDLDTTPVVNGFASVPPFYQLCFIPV
Summary of the method: (§2)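 CYP1A2, 2C8, 2C9, 2C19, 2D6 and 3A4 tested for inhibition, with 40 µM as the top tested limit.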

[1] = Metabolic stability in human liver microsomes assessed as compound remaining at 3 uM measured after 10 min; type: ADME; settings: read-out: Stability
Summary of the method: (§3)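 Test compound at 3.0 µM incubated with liver microsomes for 10 minutes; read-out is percent of parent remaining.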

[2] = Volume of distribution at steady state in dog at 1 mg/kg, iv; type: ADME, organism-based, Canis lupus familiaris; settings: in vivo, read-out: Vdss
Summary of the method: (§4)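 Full PK in rat, dog and cynomolgus monkey. Oral arm: phosphate prodrug at 10 mg/kg parent-equivalent in Methocel:Tween80:water (0.5:0.1:99.4). Intravenous arm: parent at 1 mg/kg in PEG400:DMAC:water (70:5:25). n = 3 per species; individual Tmax values reported for dog and monkey.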

[3] = biological target: Melanin-concentrating hormone receptor 1 (Rattus norvegicus, UniProt P97639); assay: Binding affinity to rat MCHR1
Sequence of Melanin-concentrating hormone receptor 1 (Rattus norvegicus, UniProt P97639) (P97639 whole entry): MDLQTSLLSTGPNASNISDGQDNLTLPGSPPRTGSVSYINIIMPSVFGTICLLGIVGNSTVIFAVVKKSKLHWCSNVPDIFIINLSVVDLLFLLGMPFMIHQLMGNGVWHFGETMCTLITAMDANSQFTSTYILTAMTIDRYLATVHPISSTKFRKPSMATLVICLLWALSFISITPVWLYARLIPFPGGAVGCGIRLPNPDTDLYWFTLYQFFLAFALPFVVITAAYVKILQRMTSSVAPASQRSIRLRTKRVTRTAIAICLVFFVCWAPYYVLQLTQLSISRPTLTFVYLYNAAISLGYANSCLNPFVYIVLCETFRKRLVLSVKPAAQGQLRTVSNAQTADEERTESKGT

Rattus norvegicus [4] = assay: Antiobesity activity in pair-fed DIO Sprague-Dawley rat model assessed as reduction in body weight at 1 mg/kg, po qd for 28 days relative to vehicle control; type: functional; parameters: scale not given: the % may be the effect or the level left
Summary of the method: (§5)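 Obese male SD rats on diet-induced obesity, 8/group, dosed orally once daily for 28 days with phosphate prodrug (0.03–3 mg/kg parent) in 14% propylene glycol/1% Tween/85% water; rimonabant 10 mg/kg control; pair-fed groups matched to 1 and 3 mg/kg intake; body weight and food measured daily, % change versus vehicle.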

[5] = Metabolic stability in mouse liver microsomes assessed as compound remaining at 3 uM measured after 10 min; type: ADME; settings: read-out: Stability; summary of the method: as §3
Homo sapiens [6] = species: Homo sapiens; assay: Inhibition of human PDE4 using [3H]cAMP at 10 uM
[7] = AUC in rat at 1 mg/kg, iv; type: ADME, organism-based; settings: in vivo
Summary of the method: (§6)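 Rats, dogs and cynomolgus monkeys, n = 3: parent 1 mg/kg i.v. in PEG400:DMAC:water (70:5:25), or phosphate prodrug 10 mg/kg oral in Methocel:Tween80:water (0.5:0.1:99.4); plasma parent compound, Cmax, Tmax, AUC0-∞, half-life, clearance, Vss and bioavailability derived.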

[8] = Half life in cynomolgus monkey at 1 mg/kg, iv; type: ADME, organism-based, Macaca fascicularis; settings: in vivo; summary of the method: as §6
[9] = Clearance in dog at 1 mg/kg, iv; type: ADME, organism-based, Canis lupus familiaris; settings: in vivo; summary of the method: as §6
Cytochrome P450 3A4 = Cytochrome P450 3A4 (Homo sapiens, UniProt P08684); assay: Inhibition of CYP3A4 (unknown origin); type: ADME
Sequence of Cytochrome P450 3A4 (P08684 whole entry): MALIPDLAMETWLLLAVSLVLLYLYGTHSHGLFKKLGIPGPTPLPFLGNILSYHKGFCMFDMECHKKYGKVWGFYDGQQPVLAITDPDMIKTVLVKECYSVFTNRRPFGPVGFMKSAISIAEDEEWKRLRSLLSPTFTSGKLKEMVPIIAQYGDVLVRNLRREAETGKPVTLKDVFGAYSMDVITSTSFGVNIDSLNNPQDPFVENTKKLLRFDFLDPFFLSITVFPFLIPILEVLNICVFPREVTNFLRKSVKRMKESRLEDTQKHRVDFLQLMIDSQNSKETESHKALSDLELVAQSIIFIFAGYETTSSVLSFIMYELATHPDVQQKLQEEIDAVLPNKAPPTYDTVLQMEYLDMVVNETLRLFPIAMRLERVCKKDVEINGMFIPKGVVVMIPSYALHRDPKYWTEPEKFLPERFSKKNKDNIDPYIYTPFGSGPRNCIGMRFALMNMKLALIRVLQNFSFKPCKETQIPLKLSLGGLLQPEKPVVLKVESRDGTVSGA

Cytochrome P450 2D6 = Cytochrome P450 2D6 (Homo sapiens, UniProt P10635); assay: Inhibition of CYP2D6 (unknown origin); type: ADME
Sequence of Cytochrome P450 2D6 (P10635 whole entry): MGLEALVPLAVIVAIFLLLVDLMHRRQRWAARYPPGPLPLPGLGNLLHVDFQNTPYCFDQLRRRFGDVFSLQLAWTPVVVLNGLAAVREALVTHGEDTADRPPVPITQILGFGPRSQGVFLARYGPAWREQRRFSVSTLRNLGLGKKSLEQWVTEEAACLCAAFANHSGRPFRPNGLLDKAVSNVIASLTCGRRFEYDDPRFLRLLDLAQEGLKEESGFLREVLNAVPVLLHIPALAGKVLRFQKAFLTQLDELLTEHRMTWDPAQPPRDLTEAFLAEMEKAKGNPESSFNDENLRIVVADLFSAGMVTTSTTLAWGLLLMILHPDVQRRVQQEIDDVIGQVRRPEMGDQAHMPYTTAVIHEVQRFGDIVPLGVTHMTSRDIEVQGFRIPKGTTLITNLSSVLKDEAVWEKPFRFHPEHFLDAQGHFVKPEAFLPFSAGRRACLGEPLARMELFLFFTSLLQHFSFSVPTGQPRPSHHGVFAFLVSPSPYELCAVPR

[10] = biological target: Melanin-concentrating hormone receptor 1 (Homo sapiens, UniProt Q99705); assay: Antagonist activity at human MCHR1 expressed in HEK293 cells assessed as inhibition of MCH-stimulated calcium flux measured after 15 mins by FLIPR assay; type: functional, cell-based
Sequence of Melanin-concentrating hormone receptor 1 (Homo sapiens, UniProt Q99705) (Q99705 whole entry): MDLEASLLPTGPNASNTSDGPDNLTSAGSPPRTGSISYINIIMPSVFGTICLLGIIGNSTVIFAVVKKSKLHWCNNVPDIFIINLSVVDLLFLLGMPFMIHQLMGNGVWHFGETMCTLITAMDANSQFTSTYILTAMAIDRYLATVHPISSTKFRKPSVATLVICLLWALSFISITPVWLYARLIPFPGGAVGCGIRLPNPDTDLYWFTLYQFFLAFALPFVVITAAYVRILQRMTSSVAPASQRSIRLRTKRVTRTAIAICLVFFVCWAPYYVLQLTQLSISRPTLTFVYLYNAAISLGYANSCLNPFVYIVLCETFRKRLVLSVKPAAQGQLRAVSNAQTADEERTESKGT

[11] = Metabolic stability in rat liver microsomes assessed as compound remaining at 3 uM measured after 10 min; type: ADME; settings: read-out: Stability; summary of the method: as §3
Homo sapiens [12] = species: Homo sapiens; assay: Inhibition of sodium channel (unknown origin) at 10 uM and 4 Hz
[13] = Volume of distribution at steady state in rat at 1 mg/kg, iv; type: ADME, organism-based; settings: in vivo, read-out: Vdss; summary of the method: as §4
[14] = Cardiotoxicity in anesthetized rabbit assessed as prolongation of QT intervals up to plasma concentration of 38 uM; type: toxicity, Oryctolagus cuniculus
Summary of the method: (§7)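 Anesthetized rabbits given compound to plasma concentrations up to 38 µM; QT and QRS duration, mean arterial blood pressure and heart rate recorded.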

Rattus norvegicus [15] = assay: Toxicity in DIO Sprague-Dawley rat assessed as biliary lesion formation at 10 mg/kg, po qd for 4 days; type: organism-based; settings: in vivo, 96 h
[16] = Mutagenic activity in Salmonella typhimurium by Ames test; type: toxicity; settings: salmonella enterica subsp. enterica serovar typhimurium
[17] = Cardiotoxicity in anesthetized rabbit assessed as prolongation of QRS intervals up to plasma concentration of 38 uM; type: toxicity, Oryctolagus cuniculus; summary of the method: as §7
[18] = Clearance rat at 1 mg/kg, iv; type: ADME, organism-based; settings: in vivo; summary of the method: as §6
[19] = Half life in rat at 1 mg/kg, iv; type: ADME, organism-based; settings: in vivo; summary of the method: as §6
[20] = Lipophilicity, log P of the compound at pH 7 by HPLC analysis; type: physicochemical; settings: buffer
Summary of the method: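 LogP determined by HPLC at pH 7.0.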

[21] = Protein binding in rat plasma assessed as unbound fraction; type: ADME, cell-free
Summary of the method: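 Plasma protein binding reported as % free drug in rat, DIO rat, dog, cynomolgus monkey, rabbit and human plasma.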

[22] = AUC in cynomolgus monkey at 1 mg/kg, iv; type: ADME, organism-based, Macaca fascicularis; settings: in vivo; summary of the method: as §6
Cytochrome P450 2C9 = Cytochrome P450 2C9 (Homo sapiens, UniProt P11712); assay: Inhibition of CYP2C9 (unknown origin); type: ADME; summary of the method: as §2
Sequence of Cytochrome P450 2C9 (P11712 whole entry): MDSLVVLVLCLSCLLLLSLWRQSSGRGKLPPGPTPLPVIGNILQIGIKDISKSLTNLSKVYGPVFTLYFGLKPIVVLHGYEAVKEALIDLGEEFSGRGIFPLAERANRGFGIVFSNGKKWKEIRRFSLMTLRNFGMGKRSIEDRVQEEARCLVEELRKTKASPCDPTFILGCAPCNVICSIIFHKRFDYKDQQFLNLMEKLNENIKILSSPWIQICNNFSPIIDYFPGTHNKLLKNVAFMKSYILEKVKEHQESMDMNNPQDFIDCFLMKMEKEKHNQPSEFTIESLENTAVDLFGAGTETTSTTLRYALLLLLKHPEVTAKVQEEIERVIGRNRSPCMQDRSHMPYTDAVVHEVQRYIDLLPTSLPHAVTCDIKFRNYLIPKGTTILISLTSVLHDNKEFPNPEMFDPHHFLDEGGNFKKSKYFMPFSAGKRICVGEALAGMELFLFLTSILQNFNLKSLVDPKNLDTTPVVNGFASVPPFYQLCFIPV

[23] = Cardiotoxicity in anesthetized rabbit assessed as effect on heart rate; type: toxicity, tissue-based, Oryctolagus cuniculus; summary of the method: as §7
Rattus norvegicus [24] = assay: Antiobesity activity in pair-fed DIO Sprague-Dawley rat model assessed as reduction in caloric intake at 3 mg/kg, po qd for 28 days relative to vehicle control; type: functional; parameters: scale not given: the % may be the effect or the level left; summary of the method: as §5
L-type calcium channel = L-type calcium channel (Homo sapiens, UniProt O60840+Q01668+Q13698+Q13936); assay: Inhibition of L-type calcium channel (unknown origin) at 10 uM; summary of the method: as §1
Rattus norvegicus [25] = assay: Antiobesity activity in pair-fed DIO Sprague-Dawley rat model assessed as reduction in body weight at 3 mg/kg, po qd for 28 days relative to vehicle control; type: functional; parameters: scale not given: the % may be the effect or the level left; summary of the method: as §5
[26] = Displacement of [Phe13,125I]Tyr19]-MCH from human MCHR1 E4Q/A5T double mutant expressed in HEK293 cells by TopCount scintillation counting method; type: cell-based
[27] = AUC in dog at 1 mg/kg, iv; type: ADME, organism-based, Canis lupus familiaris; settings: in vivo; summary of the method: as §6
Cytochrome P450 1A2 = biological target: T1, Cytochrome P450 1A2 (Homo sapiens, UniProt P05177); assay: Inhibition of CYP1A2 (unknown origin); type: ADME; summary of the method: as §2
T1 sequence (P05177 whole entry): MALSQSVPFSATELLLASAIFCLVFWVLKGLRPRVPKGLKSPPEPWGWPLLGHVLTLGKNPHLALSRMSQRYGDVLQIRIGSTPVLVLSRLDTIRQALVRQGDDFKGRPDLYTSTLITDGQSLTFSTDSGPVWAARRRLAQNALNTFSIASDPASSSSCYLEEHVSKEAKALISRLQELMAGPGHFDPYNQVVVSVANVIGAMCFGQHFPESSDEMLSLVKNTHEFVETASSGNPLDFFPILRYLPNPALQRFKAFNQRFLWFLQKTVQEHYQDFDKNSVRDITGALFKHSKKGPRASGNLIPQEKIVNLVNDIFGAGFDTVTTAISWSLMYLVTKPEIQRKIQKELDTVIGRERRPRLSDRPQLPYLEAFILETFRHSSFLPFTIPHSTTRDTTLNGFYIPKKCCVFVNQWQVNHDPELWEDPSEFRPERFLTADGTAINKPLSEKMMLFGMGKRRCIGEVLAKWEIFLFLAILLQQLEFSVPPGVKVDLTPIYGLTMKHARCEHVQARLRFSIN

[28] = Binding affinity to cynomolgus monkey MCHR1; parameters: species or system Macaca fascicularis

Sequence of hERG (KCNH2) (Q12809 whole entry): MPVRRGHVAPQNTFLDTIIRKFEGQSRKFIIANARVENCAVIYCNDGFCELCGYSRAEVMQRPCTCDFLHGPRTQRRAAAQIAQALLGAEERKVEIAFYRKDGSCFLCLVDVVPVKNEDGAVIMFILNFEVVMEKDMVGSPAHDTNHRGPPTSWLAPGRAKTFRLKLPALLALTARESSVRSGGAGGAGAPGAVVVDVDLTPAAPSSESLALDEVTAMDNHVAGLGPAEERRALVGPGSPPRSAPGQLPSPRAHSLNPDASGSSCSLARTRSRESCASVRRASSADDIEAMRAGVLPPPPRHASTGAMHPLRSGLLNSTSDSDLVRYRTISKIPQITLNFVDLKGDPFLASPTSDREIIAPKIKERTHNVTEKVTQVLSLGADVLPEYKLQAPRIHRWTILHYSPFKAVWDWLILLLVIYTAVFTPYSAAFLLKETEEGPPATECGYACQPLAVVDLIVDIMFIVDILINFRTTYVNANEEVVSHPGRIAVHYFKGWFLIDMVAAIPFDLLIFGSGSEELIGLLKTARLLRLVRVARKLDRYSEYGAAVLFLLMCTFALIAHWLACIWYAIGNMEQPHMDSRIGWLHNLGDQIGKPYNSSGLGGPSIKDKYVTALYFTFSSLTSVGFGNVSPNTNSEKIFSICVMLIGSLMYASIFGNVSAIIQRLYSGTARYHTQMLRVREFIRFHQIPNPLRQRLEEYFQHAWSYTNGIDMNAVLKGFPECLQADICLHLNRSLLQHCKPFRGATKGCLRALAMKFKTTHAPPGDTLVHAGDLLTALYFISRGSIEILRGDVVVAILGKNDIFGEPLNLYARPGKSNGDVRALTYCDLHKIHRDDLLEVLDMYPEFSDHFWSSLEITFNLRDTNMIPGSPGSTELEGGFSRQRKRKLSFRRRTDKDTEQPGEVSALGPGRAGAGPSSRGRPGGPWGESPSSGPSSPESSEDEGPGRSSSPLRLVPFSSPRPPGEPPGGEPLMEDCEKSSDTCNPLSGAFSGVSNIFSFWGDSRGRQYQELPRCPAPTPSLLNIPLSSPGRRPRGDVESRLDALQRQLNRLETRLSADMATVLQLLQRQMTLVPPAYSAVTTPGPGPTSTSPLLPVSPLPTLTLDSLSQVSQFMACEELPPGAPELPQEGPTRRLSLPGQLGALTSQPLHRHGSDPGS

For `COc1cc(-n2cnc3cc(-c4ccc(Cl)cc4)sc3c2=O)ccc1OCC1(O)CC(F)(F)C1`, the inhibition at 10 µM (hERG (KCNH2)) was 43%, the INH (Cytochrome P450 2C19) was > 40 µM and the remaining at 10 min, 3 µM [1] was 90%. The Vd [2] was 7.2 L/kg, the Ki [3] was 11.5 nM and the Activity (Rattus norvegicus [4]) was 4.2%. For the same molecule, the remaining at 10 min, 3 µM [5] was 100%, the inhibition (Homo sapiens [6]) was 68% and the AUC [7] was 11.5 µM·h. The half-life [8] was 2220 min, the clearance [9] was 6.9 mL/min/kg and the INH (Cytochrome P450 3A4) was > 40 µM. The INH (Cytochrome P450 2D6) was > 40 µM, the Kb [10] was 117 nM and the remaining at 10 min, 3 µM [11] was 95%. The inhibition (Homo sapiens [12]) was 21%, the Vd [13] was 4.1 L/kg and the Activity [14] was “Non-Toxic”. The Activity (Rattus norvegicus [15]) was “Non-Toxic”, the Activity [16] was “Non-Toxic” and the Activity [17] was “Non-Toxic”. The clearance [18] was 0.9 mL/min/kg, the half-life [19] was > 1440 min and the logP [20] was 4.8. For the same molecule, the Fu [21] was 0.2%, the AUC [22] was 22.1 µM·h and the INH (Cytochrome P450 2C9) was > 40 µM. For the same molecule, the Activity [23] was “Non-Toxic”, the Activity (Rattus norvegicus [24]) was 14.7% and the inhibition at 10 µM (L-type calcium channel) was 15%. The Activity (Rattus norvegicus [25]) was 4.1%, the Ki [26] was 16.9 nM and the AUC [27] was 5.2 µM·h. The INH (Cytochrome P450 1A2) was > 40 µM and the Ki [28] was 4.9 nM.
